This is an account of results in ChEMBL document CHEMBL2057149 (J Med Chem, 2012).

Data set [1] deals with HMVEC. As to the kind of experiment: Antiangiogenic activity in FGF1-stimulated HMVEC cells after 72 hrs by CellTiter assay. Type of data set: functional, cell-based. As to conditions: Homo sapiens.
The subject of data set [2] is Aorta. Kind of data set: Antiangiogenic activity in Sprague-Dawley rat aorta assessed as inhibition of tube formation measured up to 8 days by matrigel assay. Type of data set: functional, tissue-based. As to conditions: 192 h. An outline of the steps: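 Aortas from 6–10-week Sprague–Dawley rats cut into 1 mm rings, bisected and embedded in Matrigel. Cultured in EBM-2 with 2% FCS, supplements but no heparin and no added growth factor. Compound usually given at two concentrations within 1–50 μM (10 mM PBS stock), medium renewed every 48 h. Microvessels scored 0–5 up to 8 days by two independent observers.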

A further data set deals with Rattus norvegicus. Kind of data set: Elimination half life in Sprague-Dawley rat at 10 mg/kg, sc using [3H]-labeled compound administered as three bolus doses at 96 hrs interval. Type of data set: ADME, organism-based. Also noted: dose 10 mg/kg, route subcutaneous. To be noted: in vivo.
The test system of data set [3] is Aorta. Kind of data set: Cytotoxicity against Sprague-Dawley rat aorta assessed as VEGF-induced microvessel formation measured 6 days post compound treatment grown on fresh medium containing VEGF. The class given is tissue-based. To be noted: 144 h. An outline of the steps:
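Viability check on rat aortic ring cultures: after compound exposure, compound/medium withdrawn on day 6 or 7 and replaced with complete medium containing VEGF (typically 10 ng/mL) for up to 7 further days. Renewed microvessel sprouting taken as evidence of viable tissue.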

For data set [4], the target named is Fibroblast growth factor 2 (Homo sapiens, UniProt P09038). As to the kind of experiment: Binding affinity to FGF-2 by surface plasmon resonance assay. An outline of the steps: (§1)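 Solution-affinity SPR on heparin-coated CM4 chips. FGF-1 measured in HBS-EP (10 mM HEPES pH 7.4, 150 mM NaCl, 3.0 mM EDTA, 0.005% polysorbate 20); FGF-2 measured in HBS-EP with 300 mM NaCl. Kd is the average of at least duplicate measurements ± SD.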
Fibroblast growth factor 2, sequence (P09038 143-288 limits assumed): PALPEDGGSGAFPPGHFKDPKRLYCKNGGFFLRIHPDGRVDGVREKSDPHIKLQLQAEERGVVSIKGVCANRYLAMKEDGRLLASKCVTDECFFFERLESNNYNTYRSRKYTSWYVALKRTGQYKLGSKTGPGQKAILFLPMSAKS
Background: Surface plasmon resonance follows binding to a sensor surface in real time, without labels.

Data set [5] concerns HMVEC. Kind of data set: Antiangiogenic activity in FGF2-stimulated HMVEC cells after 72 hrs by CellTiter assay. Type of data set: functional, cell-based. As to conditions: Homo sapiens.
Data set [6] relates to Plasma. As to the kind of experiment: Anticoagulant activity in pooled human plasma assessed as prolongation of the recalcification time at 0.1 mg/ml by Heptest assay. The class given is ADME, cell-free. An outline of the steps:
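Heptest clotting time in pooled normal human plasma; normal range 13–20 s. Values are the mean of two determinations.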

In data set [7] the test system is HMVEC. Kind of data set: Antiangiogenic activity in VEGF-stimulated HMVEC cells after 72 hrs by CellTiter assay. Type of data set: functional, cell-based. To be noted: Homo sapiens.
In data set [8] the test system is HUVEC. Kind of data set: Antiangiogenic activity in HUVEC cells assessed as inhibition of tube formation after 18 hrs by matrigel assay. Type of data set: functional, cell-based. As to conditions: Homo sapiens. An outline of the steps: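 HUVECs at passage 4–5 (70–80% confluent) resuspended at 4 × 10⁵/mL in EGM2 with all supplements except heparin. Cells mixed with compound to final 10, 50 or 100 μM and plated in triplicate on growth-factor-reduced Matrigel for 18 h. Branching nodes joining three or more tubules counted by phase-contrast microscopy; percent inhibition versus untreated cells.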

Data set [9] concerns HUVEC. Kind of data set: Antiangiogenic activity in HUVEC cells assessed as inhibition of tube formation at 10 uM after 18 hrs by matrigel assay. The class given is functional. To be noted: Homo sapiens. An outline of the steps: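 HUVECs (passage 4 or 5, 70–80% confluent) suspended at 4 × 10⁵/mL in EGM2 with all supplements except heparin, mixed 1:1 with compound (final 10, 50 or 100 μM) in triplicate. Plated on growth factor-reduced Matrigel for 18 h. Branching nodes joining ≥3 tubules counted manually by phase-contrast microscopy. Reported as % inhibition versus untreated cells.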

Data set [10] has as its system Plasma. Kind of data set: Anticoagulant activity in pooled human plasma assessed as activated partial thromboplastin time at 0.1 mg/ml. Type of data set: ADME, cell-free. An outline of the steps:
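APTT of pooled normal human plasma measured with compound at 0–100 μg/mL in PBS on a ball coagulameter, using unfractionated heparin as the reference. Normal range 26–36 s; coefficient of variation 2% at 36 s and 5–7% at 90 s or above. Values are the mean of two determinations.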

In data set [11] the target is Vascular endothelial growth factor A (Homo sapiens) (UniProt P15692). As to the kind of experiment: Binding affinity to VEGF by surface plasmon resonance assay.
The subject of data set [12] is Aorta. Kind of data set: Antiangiogenic activity in Sprague-Dawley rat aorta assessed as inhibition of tube formation dosed daily at 10 uM measured up to 8 days by matrigel assay. The class given is functional. An outline of the steps:
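Aortas from 6–10-week Sprague–Dawley rats were cut into 1 mm rings, bisected and embedded in Matrigel. Cultured in EBM-2 with 2% FCS and supplements except heparin, without exogenous growth factors. Compound was usually given at two concentrations within 1–50 μM from 10 mM PBS stocks, replenished every 48 h. Microvessels were scored 0–5 up to 8 days by two independent investigators.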

The target of data set [13] is Fibroblast growth factor 1 (Homo sapiens, UniProt P05230). Kind of data set: Binding affinity to FGF-1 by surface plasmon resonance assay. Summed up: as §1
Fibroblast growth factor 1, sequence (P05230 whole entry): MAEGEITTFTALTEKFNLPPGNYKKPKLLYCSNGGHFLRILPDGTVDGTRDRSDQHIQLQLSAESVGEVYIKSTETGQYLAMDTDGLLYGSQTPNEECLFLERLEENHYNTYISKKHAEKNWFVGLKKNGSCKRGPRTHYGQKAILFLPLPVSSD
The test system of data set [14] is HUVEC. Kind of data set: Antiangiogenic activity in FGF2-stimulated HUVEC cells after 72 hrs by CellTiter assay. The class given is functional, cell-based. To be noted: Homo sapiens.
For data set [15], the system named is HUVEC. Kind of data set: Antiangiogenic activity in FGF1-stimulated HUVEC cells after 72 hrs by CellTiter assay. The class given is functional, cell-based. As to conditions: Homo sapiens.
The test system of data set [16] is HUVEC. Kind of data set: Antiangiogenic activity in VEGF-stimulated HUVEC cells after 72 hrs by CellTiter assay. Type of data set: functional, cell-based. As to conditions: Homo sapiens.
A further data set addresses T1, Heparanase (Homo sapiens, UniProt Q9Y251).
T1 sequence (Q9Y251 whole entry): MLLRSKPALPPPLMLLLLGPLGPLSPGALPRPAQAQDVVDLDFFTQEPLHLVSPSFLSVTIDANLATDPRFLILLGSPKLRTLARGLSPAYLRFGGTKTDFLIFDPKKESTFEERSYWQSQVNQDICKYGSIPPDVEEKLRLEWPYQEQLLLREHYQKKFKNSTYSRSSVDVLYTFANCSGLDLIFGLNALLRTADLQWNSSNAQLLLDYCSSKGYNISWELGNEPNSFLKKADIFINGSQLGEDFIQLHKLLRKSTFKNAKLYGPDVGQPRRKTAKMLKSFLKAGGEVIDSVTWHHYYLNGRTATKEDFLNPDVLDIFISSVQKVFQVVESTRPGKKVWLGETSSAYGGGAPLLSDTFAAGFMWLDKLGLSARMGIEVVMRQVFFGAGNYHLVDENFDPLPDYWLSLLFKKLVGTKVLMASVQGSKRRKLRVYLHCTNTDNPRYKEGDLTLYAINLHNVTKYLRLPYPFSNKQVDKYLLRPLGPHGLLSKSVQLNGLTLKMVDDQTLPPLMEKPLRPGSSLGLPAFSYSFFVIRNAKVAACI
As to the kind of experiment: Inhibition of human recombinant heparanase after 2 to 24 hrs by WST1 dye based fondaparinux assay.

Activity calls are given as the source filed them. The calls are words filed in the database; no cut-off is given here. Bounds are passed on as bounds.

One may read the IC50 as the concentration needed to halve the response being measured. As usually defined, the Kd is the free concentration of one partner at which half of the binding sites on the other are occupied at equilibrium, for simple one-to-one binding. The low end stands for a tighter complex, the high end for a looser complex. The inhibition is the change of the read-out against control, counted positive when it falls. As for `CC(C)CCC[C@@H](C)[C@H]1CC[C@H]2[C@@H]3CC[C@H]4C[C@@H](O[C@@H]5O[C@H](COS(=O)(=O)[O-])[C@@H](O[C@H]6O[C@H](COS(=O)(=O)[O-])[C@@H](O[C@H]7O[C@H](COS(=O)(=O)[O-])[C@@H](O[C@H]8O[C@H](COS(=O)(=O)[O-])[C@@H](OS(=O)(=O)[O-])[C@H](OS(=O)(=O)[O-])[C@H]8OS(=O)(=O)[O-])[C@H](OS(=O)(=O)[O-])[C@H]7OS(=O)(=O)[O-])[C@H](OS(=O)(=O)[O-])[C@H]6OS(=O)(=O)[O-])[C@H](OS(=O)(=O)[O-])[C@H]5OS(=O)(=O)[O-])CC[C@]4(C)[C@H]3CC[C@]12C.[Na+].[Na+].[Na+].[Na+].[Na+].[Na+].[Na+].[Na+].[Na+].[Na+].[Na+].[Na+].[Na+]`, the outcome in the data set on HMVEC [1], with HMVEC [5] and in the data set on HMVEC [7] was Active. In addition, the IC50 with Aorta [2] was found to be 1100 nM; in the data set with HUVEC [8], 2000 nM. Moreover, the “beta t1/2” value in the data set with Rattus norvegicus was greater than 50 h. For the same compound, the Activity result in the data set with Aorta [3] is reported as “Non-toxic”. For the same compound, the Kd is 390 nM in data set [4] and 28.9 nM in data set [11]. In addition, the Time with Plasma [6] is on record as 28.6 s. In the data set with HUVEC [9], the inhibition at 10 µM is greater than 80%. Further, the APTT in the data set with Plasma [10] came to 71.9 s. In the data set on Aorta [12], the “inhibition (INH)” value is on record as greater than 80%.

The Ki is the equilibrium dissociation constant of an inhibitor or competing ligand from its target. In the case of `CC(C)CCC[C@@H](C)[C@H]1CC[C@H]2[C@@H]3CC[C@H]4C[C@@H](O[C@H]5O[C@H](COS(=O)(=O)[O-])[C@@H](OS(=O)(=O)[O-])[C@H](OS(=O)(=O)[O-])[C@@H]5O[C@H]5O[C@H](COS(=O)(=O)[O-])[C@@H](OS(=O)(=O)[O-])[C@H](O[C@H]6O[C@H](COS(=O)(=O)[O-])[C@@H](OS(=O)(=O)[O-])[C@H](O[C@H]7O[C@H](COS(=O)(=O)[O-])[C@@H](OS(=O)(=O)[O-])[C@H](OS(=O)(=O)[O-])[C@@H]7OS(=O)(=O)[O-])[C@@H]6OS(=O)(=O)[O-])[C@@H]5OS(=O)(=O)[O-])CC[C@]4(C)[C@H]3CC[C@]12C.[Na+].[Na+].[Na+].[Na+].[Na+].[Na+].[Na+].[Na+].[Na+].[Na+].[Na+].[Na+].[Na+]`, the Kd was 0.6 nM in data set [13], 160 nM in data set [4] and 22 nM in data set [11]. Also, the result in the data set on HMVEC [1], in the data set on HMVEC [5] and in the data set with HMVEC [7] was Active. Besides, the Time in the data set with Plasma [6] was 28 s. In addition, the half-inhibitory concentration (IC50) with HUVEC [14] stood at 800 nM; in the data set on HUVEC [15] it was 1290 nM; in the data set with HUVEC [16], 1200 nM. In the data set with HUVEC [9], the inhibition at 10 µM is greater than 80%. The APTT with Plasma [10] is 94 s. In addition, in the data set on Aorta [12], the “inhibition (INH)” value is greater than 80%. Also, on Heparanase, the Ki is 5.8 nM.
